Source: PMC4589464 (Hepatology (Baltimore, Md.), 2015)
“Also recorded” adds a separate entry of the source. Where two headings read alike, the source gives them in different places.

Experiments:
HBVADV-R^A181T/N236T = experiment: Southern blot assay, Huh-7 cells transfected with ADV-resistant HBV plasmid; type: cell-based; settings: Hepatitis B virus, Huh-7, read-out: IC50 against HBVADV-R^A181T/N236T
In short: (§1)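 Huh-7 cells were transfected with the HBV variant-containing plasmid and cultured with a range of test compound concentrations. Core-associated HBV DNA was extracted and detected by Southern blot hybridization. IC50 was calculated from the change in signal density, generally averaged over two experiments. The fold change was taken relative to the IC50 against wild-type HBV plasmid.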

HBV [1] = settings: for S.I. with Anti-HBV (CC50/IC50): HepG2 2.2.15 cells
[2] = Serum human albumin and body weight monitoring of treated HBV-infected mice; type: in vivo; settings: 0.02 mg/kg/day; for serum human albumin (h-albumin) levels: HBV^WT-infected mice; for body weights: treated mice, 14 days
HBV^WT [3] = experiment: Southern blot assay, Huh-7 cells transfected with pHBV^WT; type: cell-based; settings: Hepatitis B virus
HBV [4] = experiment: microbe, parasite or virus in culture; settings: Hepatitis B virus, HepG2 2.2.15, 288 h, read-out: IC50 against Anti-HBV
HepG2 cells = type: cell-based; settings: up to 100 μM; for mtDNA synthesis / mtDNA levels / L-lactate levels in culture medium: 12 days culture; for mtDNA synthesis / mtDNA levels: real-time mtDNA-PCR; for viable cell numbers (MTT assay): day 5 of culture
[5] = test system: HBVETV-R^L180M/S202G/M204V; experiment: Southern blot assay, Huh-7 cells transfected with ETV-resistant HBV plasmid; type: cell-based; settings: Hepatitis B virus, Huh-7, read-out: IC50 against HBVETV-R^L180M/S202G/M204V
In short: as §1

in vitro = type: cell-based; settings: human
HBV^WT [6] = experiment: HBV^WT viremia in hu-liver-chimeric-uPA+/+/SCID+/+ mice; type: in vivo; settings: 0.02 mg/kg/day oral, 14 days
[7] = test system: HBVETV-R^L180M/S202G/M204V; experiment: HBVETV-R viremia in hu-liver-chimeric-uPA+/+/SCID+/+ mice; type: in vivo; settings: for effect on HBVETV-R^L180M/S202G/M204V viremia: 0.02 mg/kg/day oral once daily
In short: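 Human-liver-chimeric uPA+/+/SCID+/+ mice (SCID, uPA-transgenic, liver partly repopulated with human hepatocytes) were inoculated with the HBV variant. Dosing began 8 weeks later, once daily at 0.02 mg/kg/day for 14 days. Serum viremia was followed as log10 copies/ml change from baseline, along with serum human albumin and body weight per mouse. Livers were examined histologically at the end of dosing.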

[8] = Cytotoxicity in MT-4 cells; type: cell-based; settings: human
HIV-2 strains = experiment: Activity against HIV-2 strains; type: cell-based; settings: Table S1
[9] = type: in vivo; settings: hu-liver-chimeric mice, 14-day administration
[10] = cited from earlier work
[11] = Huh-7, read-out: IC50 against HBV^WT
[12] = Huh-7, read-out: IC50 against HBV^WT (Southern blot)

Row | SMILES | S.I. with Anti-HBV (CC50/IC50) (HBV [1]) | IC50 (HBV [4]) | mtDNA synthesis / mtDNA levels (HepG2 cells) | L-lactate levels in culture medium (HepG2 cells) | viable cell numbers (MTT assay) (HepG2 cells) | S.I. with Anti-HIV-1 (CC50/IC50) (HIV-1NL4-3; MT-4 cells) | CC50 (in vitro) | CC50 [8] | also measured
1 | C=C1[C@H](CO)[C@@H](O)C[C@@H]1n1cnc2c(=O)[nH]c(N)nc21 [ETV, entecavir] | > 140,000 | 0.7 ± 0.2 nM | no reduction of mtDNA synthesis was observed | no L-lactate level changes were identified | slight and moderate decreases in the cell viability | 38 | > 100000 nM | 39100 ± 8700 nM | IC50 (HBVADV-R^A181T/N236T): 180 nM; number of HBV copies in HepG2 2.2.15 cells (HBV [1]; at 100 nM, 12-day culture, cells alone 9.0 × 10^5 copies/well): ~ 0.9 × 10^5 copies/well; serum human albumin (h-albumin) levels [2]: comparable decrease of h-albumin levels; body weights [2]: no significant difference in body weights; IC50 (HBV^WT [3]; [11]): 14 ± 8 nM; IC50 (HBV^WT [3]; [12]): 14.1 nM; IC50 [5]: > 1000 nM; effect on HBV^WT viremia (HBV^WT [6]): viremia levels significantly went down; effect on HBVETV-R^L180M/S202G/M204V viremia ([7]; 14 days): completely failed to reduce; also recorded: essentially no reduction
2 | N#C[C@]1(CO)O[C@@H](n2cnc3c(=O)[nH]c(N)nc32)C[C@@H]1O [CdG, 4′-C-cyano-2′-deoxyguanosine] | 8,000 | 0.4 ± 0.1 nM | significantly lowered the levels of mtDNA | severely lowered the levels of L-lactate and viable cell numbers | severely lowered the levels of L-lactate and viable cell numbers | 7,000 | 3200 ± 700 nM | 2800 ± 900 nM | IC50 (HBVADV-R^A181T/N236T): 40 ± 20 nM; activity against HIV-2 strains (HIV-2 strains): potent activity against HIV-2 strains; serum human albumin (h-albumin) levels [2]: moderately decreased h-albumin levels; body weights [2]: no significant difference in body weights; liver toxicity [9]: no significant liver toxicity or general toxicity; IC50 (HBV^WT [3]; [11]): 10 ± 2 nM; IC50 (HBV^WT [3]; [12]): 9.8 nM; IC50 [5]: 40 ± 30 nM; effect on HBV^WT viremia (HBV^WT [6]): significantly blocked the replication of HBV; greatest magnitude of serum HBV-DNA level reduction (HBV^WT [6]; HBV^WT-infected mice): -2.7 log10 copies/ml; effect on HBVETV-R^L180M/S202G/M204V viremia ([7]; 14 days): significant level of viremia reduction by day 7; greatest magnitude of viremia reduction ([7]; HBVETV-R-infected mice, 0.02 mg/kg/day oral, 14 days, average of two mice): -1.2 log10 copies/ml; difference in viremia reduction magnitude between HBV^WT and HBVETV-R^L180M/S202G/M204V ([7]; mouse model): 30 fold
3 | Cc1cn([C@H]2C=C[C@@H](CO)O2)c(=O)[nH]c1=O [d4T, 2′,3′-didehydro-3′-deoxythymidine] |  | > 100000 nM |  |  |  |  | > 100000 nM | > 100000 nM | S.I. with Anti-HIV-1 (CC50/IC50) (HIV-1NL4-3): > 150
4 | C#C[C@]1(COP(=O)(O)OP(=O)(O)OP(=O)(O)O)O[C@@H](n2cnc3c(N)nc(F)nc32)C[C@@H]1O [EFdA-TP] |  |  |  |  |  |  |  |  | half-life [10]: ≥ 17 h
5 | Nc1ccn([C@@H]2CS[C@H](CO)O2)c(=O)n1 [3TC, lamivudine] | > 3,300 | 30 ± 10 nM |  |  |  | > 340 | > 100000 nM | > 100000 nM | 
6 | Nc1nc(NC2CC2)c2ncn([C@H]3C=C[C@@H](CO)C3)c2n1 [ABC, abacavir] | > 26 | 3900 ± 1000 nM |  |  |  | > 170 | > 100000 nM | > 100000 nM | 
7 | Nc1ccn([C@H]2CC[C@@H](CO)O2)c(=O)n1 [ddC, 2′,3′-dideoxycytidine] | > 130 | 750 ± 120 nM | significantly decreased mtDNA synthesis at 1 μM and beyond | without causing any significant decrease in L-lactate amounts or viable cell numbers | without causing any significant decrease in L-lactate amounts or viable cell numbers | > 300 | > 100000 nM |  | CC50 ([8]; MT-4 cells): > 100000 nM
8 | Cc1cn([C@H]2C[C@H](N=[N+]=[N-])[C@@H](CO)O2)c(=O)[nH]c1=O [AZT, 3′-azido-3′-deoxythymidine] |  | > 100000 nM |  |  |  | 1,020 | > 100000 nM | 30500 ± 3100 nM | 
